Experiments:
Assay type in all cases: functional
Mus musculus [1] = assay: Percent change in the weight after administering a dose of 100 mg/kg to mice bearing L1210 leukemia
In short: (§1)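 L1210 ascites cells were propagated in CDF₁ mice and 0.1 mL of a suspension at 10⁶ cells/mL in isotonic saline was implanted ip. Compound was given ip once daily for 6 consecutive days starting 24 h after implantation, as a fine suspension in Tween 80/saline (0.5 mL). Groups of five were used, with vehicle controls. The read-out was average body-weight change from onset to end of therapy.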

Mus musculus [2] = assay: Percent change in the weight after administering a dose of 150 mg/kg to mice bearing L1210 leukemia; in short: as §1
Mus musculus [3] = assay: Percent change in the weight after administering a dose of 50 mg/kg to mice bearing L1210 leukemia; in short: as §1
Mus musculus [4] = assay: Average survival time of control mice bearing L1210 leukemia at a dose 50 mg/kg
In short: (§2)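 L1210 ascites cells passaged in CDF1 mice, taken from 7-day donors, spun, diluted 10-fold in isotonic saline and set to 10^6 cells/mL by Coulter count; 0.1 mL given ip. Compound suspended in 2–3 drops 20% aqueous Tween 80 plus isotonic saline, 0.5 mL ip once daily for 6 days from 24 h after implant. Groups of five; vehicle-injected controls. %T/C = treated/control mean survival ×100.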

Mus musculus [5] = assay: Average survival time of treated mice bearing the L1210 leukemia at a dose 150 mg/kg; in short: as §2
Mus musculus [6] = assay: Percentage of average survival time of control/treated mice bearing sarcoma 180 at a dose 100 mg/kg
Mus musculus [7] = assay: Average survival time of treated mice bearing the L1210 leukemia at a dose 50 mg/kg; in short: as §2
Mus musculus [8] = assay: Percentage of average survival time of control/treated mice bearing the L1210 leukemia at a dose 100 mg/kg; in short: as §2
Mus musculus [9] = assay: Percentage of average survival time of control/treated mice bearing the L1210 leukemia at a dose 50 mg/kg; in short: as §2
Mus musculus [10] = assay: Average survival time of treated mice bearing the L1210 leukemia at a dose 100 mg/kg; in short: as §2
Mus musculus [11] = assay: Percentage of average survival time of control/treated mice bearing the L1210 leukemia at a dose 150 mg/kg; in short: as §2
Mus musculus [12] = assay: Percentage of average survival time of control/treated mice bearing P388 leukemia at a dose 150 mg/kg
Mus musculus [13] = assay: Average survival time of mice bearing L1210 leukemia at a dose 50 mg/kg; in short: as §2
Mus musculus [14] = assay: Percentage of average survival time of control/treated mice bearing sarcoma 180 at a dose 50 mg/kg

Structure (SMILES) | Average weight change (Mus musculus [1]) | Average weight change (Mus musculus [2]) | Average weight change (Mus musculus [3]) | Survival time (Mus musculus [4]) | Survival time (Mus musculus [5]) | T/C (Mus musculus [6]) | Survival time (Mus musculus [7]) | T/C (Mus musculus [8]) | T/C (Mus musculus [9]) | Survival time (Mus musculus [10]) | T/C (Mus musculus [11]) | T/C (Mus musculus [12]) | Survival time (Mus musculus [13]) | T/C (Mus musculus [14])
CN(NS(=O)(=O)c1ccccc1)S(=O)(=O)c1ccccc1 | -5.2% | -13.5% | -4.8% | 9 days | 9.4 days | 203% |  |  |  |  |  |  |  | 
CN(NS(=O)(=O)c1ccc(Cl)cc1)S(=O)(=O)c1ccc(Cl)cc1 | 1.3% | 6.9% | 4% | 9.5 days |  |  | 11.4 days | 124% | 120% |  |  |  |  | 
O=S(=O)(NNS(=O)(=O)c1ccccc1)c1ccccc1 | 5.8% | 0.8% | -0.3% | 9.5 days | 9.6 days |  | 9.2 days | 97% | 97% | 9.2 days | 101% |  |  | 
COc1ccc(S(=O)(=O)NN(C)S(=O)(=O)c2ccc(OC)cc2)cc1 | -1.6% | 4.1% | 1.9% | 9 days |  |  |  |  |  |  |  | 136% |  | 
CN(NS(=O)(=O)c1ccc2ccccc2c1)S(=O)(=O)c1ccc2ccccc2c1 | -3.3% | 4.1% | 3% | 9 days | 9 days |  |  |  |  |  |  |  |  | 
Cc1ccc(S(=O)(=O)NN(C)S(=O)(=O)c2ccc(C)cc2)cc1 | 0.8% |  | 3.7% | 9.5 days |  |  |  |  |  |  |  |  | 14 days | 197%
CN(NC(=O)c1ccccc1)C(=O)c1ccccc1 | -2% | -2% | 2.5% | 9.5 days | 9.2 days |  | 9.2 days | 97% | 97% | 9.2 days | 97% |  |  | 

Reference: ChEMBL document CHEMBL1122985, “Synthesis and evaluation of N,N'-bis(arylsulfonyl)hydrazines as antineoplastic agents” (1985)
